Reference: ChEMBL document CHEMBL2380239, “Novel ROS-activated agents utilize a tethered amine to selectively target acute myeloid leukemia” (Bioorg Med Chem Lett, 2013)

Assays:
HeLa = assay: Cytotoxicity against human HeLa cells after 48 hrs by MTT assay; assay type: functional, cell-based
[1] = Therapeutic index, ratio of IC50 for human CD34-positive blood stem/progenitor cells to IC50 for human MA9.3 cells; conditions: CD34-positive blood stem/progenitor cells versus MA9.3 cells, read-out: Ratio IC50
Outline: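 Cytotoxicity was measured in parallel on non-cancerous human CD34+ blood stem/progenitor cells (UCB) and on the MA9.3 AML line, which was made by introducing the MLL-AF9 oncogene into human CD34+ cells. The index is IC50 in CD34+ cells divided by IC50 in MA9.3, reported as mean ± error.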

[2] = Cytotoxicity against human CD34-positive blood stem/progenitor cells after 48 hrs by MTT assay; assay type: cell-based
Outline: (§1)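 Non-transformed human CD34+ blood stem/progenitor cells from umbilical cord blood were run alongside MA9.3, an AML line made by introducing the MLL-AF9 oncogene into human CD34+ cells. IC50 was determined on each cell type. Therapeutic index is the ratio between the MA9.3 and CD34+ IC50 values.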

[3] = Cytotoxicity against human MA9.3 cells after 48 hrs by MTT assay; assay type: functional, cell-based; outline: as §1

CN(CCCCOc1ccc(O)cc1)c1ccccc1
IC50 (HeLa): 12 µM

CN(CCCCCOc1ccc(O)cc1)c1ccccc1
IC50 (HeLa): 13 µM

CN(CCOc1ccc(O)cc1)Cc1ccccc1
IC50 (HeLa): 33 µM

CN(C(=O)COc1ccc(O)cc1)c1ccccc1
IC50 (HeLa): > 125 µM

CN(CCCOc1ccccc1)c1ccccc1
IC50 (HeLa): > 125 µM

CCOc1ccc(O)cc1 [1-hydroxy-4-ethoxybenzene]
IC50 (HeLa): > 125 µM

O=C(O)CCCc1ccc(N(CCCl)CCCl)cc1 [CHLORAMBUCIL]
selectivity ratio [1]: 1.3
IC50 [2]: 11 µM
IC50 [3]: 8.7 µM

Nc1ccn([C@@H]2O[C@H](CO)[C@@H](O)[C@@H]2O)c(=O)n1 [CYTARABINE]
selectivity ratio [1]: 0.6
IC50 [2]: 0.59 µM
IC50 [3]: 0.92 µM

COc1cccc2c1C(=O)c1c(O)c3c(c(O)c1C2=O)C[C@@](O)(C(=O)CO)C[C@@H]3O[C@H]1C[C@H](N)[C@H](O)[C@H](C)O1 [DOXORUBICIN]
IC50 [2]: 0.076 µM
IC50 [3]: 0.086 µM
